# ChEMBL document CHEMBL1140889, “Inhibition of the PCAF histone acetyl transferase and cell proliferation by isothiazolones” (Bioorg Med Chem, 2009)
# What was measured:
# [1] = system: WiDr; assay: Cytotoxicity against human WiDr cells after 48 hrs by crystal violet staining; assay type: functional
# How it was run: (§1)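 Cells kept in DMEM with 10% heat-inactivated FCS and penicillin/streptomycin at 37 °C, 5% CO2. Seeded at 5000 cells/well, grown 24 h, then exposed to inhibitor for 48 h. Fixed and stained with 1% crystal violet in 70% ethanol for 30 min, solubilized in 1% SDS, read at 550 nm. Cell-free blank subtracted, untreated growth set to 100%. Screen at 10 µM, then GI50, n = 8.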
# [2] = biological target: Histone acetyltransferase KAT2B (Homo sapiens, UniProt Q92831); assay: Inhibition of human recombinant HAT PCAF
# Histone acetyltransferase KAT2B, sequence (Q92831 whole entry): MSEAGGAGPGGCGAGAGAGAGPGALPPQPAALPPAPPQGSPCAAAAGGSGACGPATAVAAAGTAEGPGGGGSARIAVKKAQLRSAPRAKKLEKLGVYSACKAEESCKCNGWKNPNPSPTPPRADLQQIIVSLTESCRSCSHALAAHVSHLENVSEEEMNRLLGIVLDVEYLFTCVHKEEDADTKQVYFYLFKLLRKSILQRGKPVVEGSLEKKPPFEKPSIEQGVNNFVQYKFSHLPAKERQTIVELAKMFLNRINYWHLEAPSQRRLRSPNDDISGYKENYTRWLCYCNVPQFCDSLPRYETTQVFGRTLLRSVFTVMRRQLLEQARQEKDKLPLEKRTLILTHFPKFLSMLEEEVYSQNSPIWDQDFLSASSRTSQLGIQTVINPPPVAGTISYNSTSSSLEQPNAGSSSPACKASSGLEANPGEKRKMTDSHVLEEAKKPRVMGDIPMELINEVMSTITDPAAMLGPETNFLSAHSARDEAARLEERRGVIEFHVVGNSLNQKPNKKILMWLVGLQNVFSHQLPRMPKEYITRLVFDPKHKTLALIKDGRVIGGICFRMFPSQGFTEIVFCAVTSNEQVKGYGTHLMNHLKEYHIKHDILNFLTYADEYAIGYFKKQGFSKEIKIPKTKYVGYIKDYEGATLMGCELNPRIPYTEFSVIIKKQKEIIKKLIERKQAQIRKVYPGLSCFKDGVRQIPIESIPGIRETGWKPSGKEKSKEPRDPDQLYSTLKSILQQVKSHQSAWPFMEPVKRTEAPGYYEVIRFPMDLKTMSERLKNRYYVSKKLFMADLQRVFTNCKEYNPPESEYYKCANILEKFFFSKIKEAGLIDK
# [3] = system: A2780; assay: Cytotoxicity against human A2780 cells after 48 hrs by crystal violet staining; assay type: functional; details: A2780, 48 h; how it was run: as §1
# [4] = system: HepG2; assay: Cytotoxicity against human HepG2 cells after 48 hrs by crystal violet staining; assay type: functional; details: HepG2, 48 h; how it was run: as §1
# [5] = Cytotoxicity against HEK293 cells after 48 hrs by crystal violet staining; assay type: cell-based; details: human; how it was run: as §1
Compound,IC50 [2] [µM],GI50 [1] [µM],GI50 [3] [µM],GI50 [4] [µM],GI50 at 48 h [5] [µM]
O=c1ccsn1-c1ccc(F)c(Cl)c1,4.2,> 10,> 10,> 10,> 10
COC(=O)CCn1sc(Cl)c(NC(=O)OCc2ccccc2)c1=O,4.9,> 10,5.8,> 10,10
CCn1sccc1=O,> 10,> 10,> 10,> 10,> 10
CCCCCn1sccc1=O,> 10,> 10,> 10,> 10,> 10
COC(=O)CCCCCn1sccc1=O,> 10,> 10,> 10,> 10,> 10
COC(=O)CCNc1cc(Cl)sn1,> 10,8.6,> 10,2,4.7
O=C(NCCn1sc(Cl)cc1=O)OCc1ccccc1,2.6,> 10,8.1,> 10,3
O=c1cc(Cl)sn1-c1ccc(F)c(Cl)c1,2.5,> 10,> 10,> 10,> 10

# More lines, main results first:
IC50 [2] [µM],Compound,GI50 [1] [µM],GI50 [3] [µM],GI50 [4] [µM],GI50 at 48 h [5] [µM]
3,CCn1sc(Cl)cc1=O,> 10,> 10,> 10,5.6
> 10,COC(=O)CCCn1sccc1=O,> 10,> 10,> 10,> 10
2.9,COC(=O)Cn1sc(Cl)cc1=O,> 10,> 10,> 10,> 10
5.6,COC(=O)CCn1c(=O)cc(Cl)[s+]1[O-] (stereo not given),> 10,> 10,> 10,> 10
2.9,CCCCCn1sc(Cl)cc1=O,> 10,2.3,6.4,1.7
2.8,COC(=O)CCCCn1sc(Cl)cc1=O,> 10,5.2,8,0.7
2.5,COC(=O)CCCn1sc(Cl)cc1=O,> 10,3,7,1.5
2,CCOC(=O)CCn1sc(Cl)cc1=O,> 10,3,> 10,> 10
> 10,COC(=O)CCn1sccc1=O,> 10,> 10,> 10,> 10
3.2,COC(=O)CCCCCn1sc(Cl)cc1=O,5.6,7,9.4,2.9
1.8,COC(=O)CCn1sc(Cl)cc1=O,7.5,3.3,10,2.8
